In ChEMBL document CHEMBL2321723, “Synthesis and mechanistic studies of novel spin-labeled combretastatin derivatives as potential antineoplastic agents” (Bioorg Med Chem, 2013):
Activity calls are given as the source filed them. The calls are words filed in the database; no cut-off is given here.

Tests used:
[1] = Cytotoxicity against human […] cells after 24 hrs by MTT assay; type: functional, cell-based
How it was run: (§1)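 MTT assay in RPMI 1640 with 10% fetal calf serum, 2 mM L-glutamine and […]. Log-phase cells seeded, attached 24 h at 37 °C and 5% CO₂, then treated at 0–100 μM. Compounds dissolved in DMSO (1 mg/mL stock), DMSO below 0.1% in wells. Five wells per concentration, triplicate experiments. Blank-corrected OD taken as % of untreated growth, IC50 = 50% inhibition.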

K562 = test: Cytotoxicity against human K562 cells after 24 hrs by MTT assay; type: functional, cell-based; how it was run: as §1
HeLa [2] = test: Cytotoxicity against human HeLa cells after 24 hrs by MTT assay; type: functional, cell-based; how it was run: as §1
HepG2 = test: Cytotoxicity against human HepG2 cells after 24 hrs by MTT assay; type: functional, cell-based; how it was run: as §1
HeLa [3] = test: Cell cycle arrest in human HeLa cells assessed as accumulation in subG1 phase at 0.375 uM after 36 hrs by PI-staining based flow cytometric analysis (reference value: 0.2%); type: functional
How it was run: (§2)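 HeLa cells (1 × 10⁵) exposed 36 h to 0, 0.375, 1.5 or 3 μM; washed twice in ice-cold PBS, harvested and fixed. Then RNase A (0.1 mg/mL, 37 °C, 30 min) and propidium iodide staining (30 min on ice, dark). Flow cytometry gave sub-G1, G1, S and G2 fractions, compared with untreated cultures.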

Capra hircus [4] = species: Capra hircus; test: Inhibition of goat tubulin polymerization assessed as club shaped cytoskeleton at 3 uM after 30 mins by transmission electron microscopic analysis
How it was run: (§3)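 Microtubule protein from goat brain purified by repeated warm polymerisation and cold depolymerisation cycles with glycerol, ATP and GTP. Tubulin incubated ± compound 30 min at 37 °C in 80 mM PIPES pH 6.9, 1 mM MgCl₂, […], 30% glycerol, 1 mM GTP. Fixed in 0.5% glutaraldehyde, grids stained with uranyl acetate, viewed by TEM at 100 kV.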

HeLa [5] = test: Cell cycle arrest in human HeLa cells assessed as accumulation in subG1 phase at 3 uM after 36 hrs by PI-staining based flow cytometric analysis (reference value: 0.2%); type: functional; how it was run: as §2
Capra hircus [6] = species: Capra hircus; test: Inhibition of goat tubulin polymerization at 3 uM after 30 mins by transmission electron microscopic analysis; how it was run: as §3
HeLa [7] = test: Cell cycle arrest in human HeLa cells assessed as accumulation in G1 phase at 1.5 uM after 36 hrs by PI-staining based flow cytometric analysis (reference value: 47.36%); type: functional; how it was run: as §2
HeLa [8] = test: Cell cycle arrest in human HeLa cells assessed as accumulation in subG1 phase at 1.5 uM after 36 hrs by PI-staining based flow cytometric analysis (reference value: 0.2%); type: functional; how it was run: as §2
HeLa [9] = test: Cell cycle arrest in human HeLa cells assessed as accumulation in subG1 phase after 36 hrs by PI-staining based flow cytometric analysis; type: functional; how it was run: as §2
HeLa [10] = test: Induction of apoptosis in human HeLa cells assessed as early apoptotic cells at 0.375 to 3 uM after 24 hrs by FITC/AnnexinV-based flow cytometric analysis (reference value: 0.17%); type: functional
HeLa [11] = test: Cell cycle arrest in human HeLa cells assessed as decrease in S phase after 36 hrs by PI-staining based flow cytometric analysis; type: functional; how it was run: as §2
HeLa [12] = test: Cell cycle arrest in human HeLa cells assessed as decrease in G2 phase after 36 hrs by PI-staining based flow cytometric analysis; type: functional; how it was run: as §2
HeLa [13] = test: Induction of apoptosis in human HeLa cells at 3 uM after 24 hrs by FITC/AnnexinV-based flow cytometric analysis (reference value: 0.98%); type: functional
HeLa [14] = test: Induction of apoptosis in human HeLa cells at 0.375 uM after 24 hrs by FITC/AnnexinV-based flow cytometric analysis (reference value: 0.98%); type: functional
HeLa [15] = test: Cell cycle arrest in human HeLa cells assessed as accumulation in G1 phase at 0.375 uM after 36 hrs by PI-staining based flow cytometric analysis (reference value: 47.36%); type: functional; how it was run: as §2
HeLa [16] = test: Induction of apoptosis in human HeLa cells at 1.5 uM after 24 hrs by FITC/AnnexinV-based flow cytometric analysis (reference value: 0.98%); type: functional
HeLa [17] = test: Induction of apoptosis in human HeLa cells assessed as late apoptotic cells at 0.375 to 3 uM after 24 hrs by FITC/AnnexinV-based flow cytometric analysis (reference value: 0.81%); type: functional
HeLa [18] = test: Cell cycle arrest in human HeLa cells assessed as accumulation in G1 phase after 36 hrs by PI-staining based flow cytometric analysis; type: functional; how it was run: as §2
HeLa [19] = test: Cell cycle arrest in human HeLa cells assessed as accumulation in G1 phase at 3 uM after 36 hrs by PI-staining based flow cytometric analysis (reference value: 47.36%); type: functional; how it was run: as §2

SMILES | IC50 [1] | IC50 (K562; k562) | IC50 (HeLa [2]; hela) | IC50 (HepG2; hepg2) | further results
CC[C@H](C)[C@H](NC(=O)OC1CC(C)(C)N([O])C(C)(C)C1)C(=O)Nc1cc(/C=C\c2cc(OC)c(OC)c(OC)c2)ccc1OC | 3.07 µM | 18.8 µM | 2.33 µM | 2.19 µM | 
COc1ccc(/C=C\c2cc(OC)c(OC)c(OC)c2)cc1NC(=O)C1=CC(C)(C)N([O])C(C)(C)C1 | 6.21 µM | 15.6 µM | 8.57 µM | 10.7 µM | 
COc1ccc(/C=C\c2cc(OC)c(OC)c(OC)c2)cc1NC(=O)[C@H](Cc1ccccc1)NC(=O)OC1CC(C)(C)N([O])C(C)(C)C1 | 6.33 µM | 5.8 µM | 8.37 µM | 0.28 µM | 
COc1cc([C@@H]2c3cc4c(cc3[C@@H](O[C@@H]3O[C@@H]5CO[C@@H](C)O[C@H]5[C@H](O)[C@H]3O)[C@H]3COC(=O)[C@H]23)OCO4)cc(OC)c1O [ETOPOSIDE] |  |  |  |  | IC50 ([1]; Homo sapiens, 24 h): 26.9 µM; IC50 (K562; Homo sapiens, K562, 24 h): 2.85 µM; IC50 (HeLa [2]; Homo sapiens, HeLa, 24 h): 17.7 µM; IC50 (HepG2; Homo sapiens, HepG2, 24 h): 104 µM
COc1ccc(/C=C\c2cc(OC)c(OC)c(OC)c2)cc1NC(=O)C1CC(C)(C)N([O])C1(C)C (stereo not drawn) | 4.93 µM | 10.4 µM | 7.6 µM | 25 µM | 
COc1ccc(/C=C\c2cc(OC)c(OC)c(OC)c2)cc1NC(=O)C1=CC(C)(C)N([O])C1(C)C | > 100 µM | > 100 µM | 42.3 µM | 38.8 µM | 
COc1ccc(/C=C\c2cc(OC)c(OC)c(OC)c2)cc1NC(=O)[C@H](Cc1c[nH]c2ccccc12)NC(=O)OC1CC(C)(C)N([O])C(C)(C)C1 | 3.55 µM | 0.56 µM | 2.08 µM | 2.27 µM | 
COc1ccc(/C=C\c2cc(OC)c(OC)c(OC)c2)cc1NC(=O)[C@H](C)NC(=O)OC1CC(C)(C)N([O])C(C)(C)C1 | 0.96 µM | 1.56 µM | 0.39 µM | 0.73 µM | 
COc1ccc(/C=C\c2cc(OC)c(OC)c(OC)c2)cc1NC(=O)[C@@H](NC(=O)OC1CC(C)(C)N([O])C(C)(C)C1)C(C)C | 0.43 µM | 12 µM | 0.15 µM | 1.05 µM | 
COc1ccc(/C=C\c2cc(OC)c(OC)c(OC)c2)cc1NC(=O)CNC(=O)OC1CC(C)(C)N([O])C(C)(C)C1 | 0.39 µM | 1.09 µM | 0.41 µM | 0.98 µM | Activity (HeLa [3]): 1.14%; inhibition (Capra hircus [4]): Active; Activity (HeLa [5]): 32.42%; inhibition (Capra hircus [6]): Active; Activity (HeLa [7]): 85.82%; Activity (HeLa [8]): 16.71%; Activity (HeLa [9]): Dose-dependent effect; Activity (HeLa [10]): 52.6%; Activity (HeLa [11]): Dose-dependent effect; Activity (HeLa [12]): Dose-dependent effect; Activity (HeLa [13]): 66.54%; Activity (HeLa [14]): 43.99%; Activity (HeLa [15]): 32.85%; Activity (HeLa [16]): 55.75%; Activity (HeLa [17]): 13.96%; Activity (HeLa [18]): Dose-dependent effect; Activity (HeLa [19]): 96.25%
COc1ccc(/C=C\c2cc(OC)c(OC)c(OC)c2)cc1N |  |  |  |  | IC50 ([1]; Homo sapiens, 24 h): 0.014 µM; IC50 (K562; Homo sapiens, K562, 24 h): 0.12 µM; IC50 (HeLa [2]; Homo sapiens, HeLa, 24 h): 0.403 µM; IC50 (HepG2; Homo sapiens, HepG2, 24 h): 0.028 µM
COc1ccc(/C=C\c2cc(OC)c(OC)c(OC)c2)cc1NC(=O)C1CC(C)(C)N([O])C(C)(C)C1 | 42.5 µM | 16.9 µM | 59.2 µM | 51.2 µM | 
COc1ccc(/C=C\c2cc(OC)c(OC)c(OC)c2)cc1NC(=O)[C@@H]1CCCN1C(=O)OC1CC(C)(C)N([O])C(C)(C)C1 | 4.71 µM | 5.53 µM | 3.39 µM | 4.48 µM | 
COc1ccc(/C=C\c2cc(OC)c(OC)c(OC)c2)cc1NC(=O)[C@H](CCSC)NC(=O)OC1CC(C)(C)N([O])C(C)(C)C1 | 1.68 µM | 4.15 µM | 1.16 µM | 2.05 µM | 
